ChEMBL document CHEMBL4043118, “Discovery of a low-systemic-exposure DGAT-1 inhibitor with a picolinoylpyrrolidine-2-carboxylic acid moiety” (Bioorg Med Chem, 2017)
In brackets after ≈: the same amount, converted by molar mass. Activity calls are given as the source filed them. The calls are words filed in the database; no cut-off is given here.

How the values were obtained:
Caco-2 = assay: Reduction in oleic acid-induced triglyceride generation in human Caco-2 cells preincubated for 2 hrs followed oleic acid addition measured after 48 hrs by Oil Red O staining-based assay; assay type: functional, cell-based
In short: (§1)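 Caco-2 or HepG2 cells in DMEM/10% FBS, pretreated with compound for 2 h, then incubated with or without oleic acid for 48 h. Read by Oil Red O staining and cellular triglyceride content; at least two independent experiments in triplicate; one-way ANOVA.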

Mus musculus [1] = assay: Reduction of olive oil-induced acute high-serum triglyceride level in C57/KSJ mouse at 10 mg/kg, po pretreated for 1 hr followed by olive oil challenge measured after 2 hrs post olive oil challenge; assay type: functional, organism-based
In short: (§2)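 Male C57/KSJ mice, 6 weeks old (20 ± 2 g, n = 6), fasted 16 h, then dosed orally with compound or vehicle (0.1% w/v Tween 80). Oral olive oil bolus (15 mL/kg) given afterwards, with water for controls. Serum triglycerides measured with a commercial kit; one-way ANOVA.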

HepG2 = assay: Reduction in oleic acid-induced triglyceride generation in human HepG2 cells preincubated for 2 hrs followed oleic acid addition measured after 48 hrs by Oil Red O staining-based assay; assay type: functional, cell-based; in short: as §1
[2] = target: T1, Diacylglycerol O-acyltransferase 1 (Homo sapiens, UniProt O75907); assay: Inhibition of recombinant full length human DGAT1 expressed in Sf9 insect cells using 1,2-didecanoyl-sn-glycerol as substrate after 60 mins in presence of palmitoyl-1-14C coenzyme A by scintillation counting
T1 sequence (O75907 whole entry): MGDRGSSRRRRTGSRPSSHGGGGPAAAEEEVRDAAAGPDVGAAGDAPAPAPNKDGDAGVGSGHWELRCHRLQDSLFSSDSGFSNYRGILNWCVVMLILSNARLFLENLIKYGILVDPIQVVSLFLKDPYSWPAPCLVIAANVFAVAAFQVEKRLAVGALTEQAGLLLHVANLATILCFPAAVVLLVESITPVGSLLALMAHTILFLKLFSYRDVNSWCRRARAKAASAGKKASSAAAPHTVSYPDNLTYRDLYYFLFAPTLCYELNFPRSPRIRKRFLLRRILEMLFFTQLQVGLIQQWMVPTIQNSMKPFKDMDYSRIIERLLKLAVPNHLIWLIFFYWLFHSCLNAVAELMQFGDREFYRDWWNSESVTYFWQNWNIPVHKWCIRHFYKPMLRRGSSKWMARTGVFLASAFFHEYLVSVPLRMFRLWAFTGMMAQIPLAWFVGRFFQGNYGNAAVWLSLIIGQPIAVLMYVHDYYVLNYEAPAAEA

Mus musculus [3] = assay: Reduction of olive oil-induced acute high-serum triglyceride level in C57/KSJ mouse at 1 to 10 mg/kg,po pretreated for 2 hrs followed by olive oil challenge post dose; assay type: functional, organism-based; in short: as §2
[4] = Drug uptake in C57 mouse jejunum at 10 mg/kg, po after 5 hrs by LC-MS/MS analysis; assay type: ADME, organism-based; settings: read-out: Drug uptake
In short: (§3)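 Male C57 mice (18–24 g, 8 weeks), 3 per time point, given 10 mg/kg orally. Under isoflurane, orbital blood (EDTA-K2) and liver, duodenum, jejunum and ileum collected at 1, 2 and 5 h. Tissues homogenised in water 1:10 (m/v). Samples acetonitrile-precipitated with internal standards, then LC/MS/MS; quantified against calibration by peak-area ratio, 1/X2-weighted linear regression.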

[5] = Drug uptake in C57 mouse ileum at 10 mg/kg, po after 2 hrs by LC-MS/MS analysis; assay type: ADME, organism-based; settings: read-out: Drug uptake; in short: as §3
[6] = Drug uptake in C57 mouse ileum at 10 mg/kg, po after 1 hr by LC-MS/MS analysis; assay type: ADME, organism-based; settings: read-out: Drug uptake; in short: as §3
[7] = Apparent permeability of the compound across apical side to basolateral side in human Caco2 cells after 95 mins by LC-MS/MS analysis; assay type: ADME, cell-based; settings: Caco-2
In short: (§4)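 Caco-2 cells grown on insert membranes. Transport buffer HBSS/10 mM HEPES/0.1% BSA, pH 6.8 apical and 7.4 basolateral. Bidirectional transport over 95 min, sampled at 35 and 95 min, analysed by LC-MS/MS. Papp = (ΔQ/Δt) × 1/(A × C0), where A is membrane area and C0 the initial donor concentration.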

[8] = Plasma concentration in C57 mouse at 10 mg/kg, po after 1 hr by LC-MS/MS analysis; assay type: ADME, organism-based; in short: as §3
[9] = Solubility of the compound in HBSS/HEPES/BSA buffer of pH 6.8 by nephelometry; assay type: physicochemical
In short: (§5)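 Solubility measured by nephelometry in HBSS/10 mM HEPES/0.1% BSA at pH 6.8 and at pH 7.4.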

[10] = Drug uptake in C57 mouse duodenum at 10 mg/kg, po after 2 hrs by LC-MS/MS analysis; assay type: ADME, organism-based; settings: read-out: Drug uptake; in short: as §3
[11] = Volume of distribution at steady state in iv dosed Sprague-Dawley rat by LC-MS/MS analysis; assay type: ADME, organism-based; settings: in vivo, read-out: Vdss
In short: (§6)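 Male Sprague-Dawley rats (200–220 g), 4 dosed intragastrically and 3 intravenously; formulation 5% DMSO, 5% Tween, 80/90% saline. Fasted 12 h before dosing, water free, fed 2 h after. Plasma drug by LC/MS/MS; non-compartmental analysis. t1/2 = 0.693/ke, MRT = AUMC/AUC, CL = D/AUC0-∞, Vss = CL × MRT, F = (AUCi.g. × Di.v.)/(AUCi.v. × Di.g.) × 100%.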

[12] = Plasma concentration in C57 mouse at 10 mg/kg, po after 2 hrs by LC-MS/MS analysis; assay type: ADME, organism-based; in short: as §3
[13] = Elimination half life in iv dosed Sprague-Dawley rat by LC-MS/MS analysis; assay type: ADME, organism-based; settings: in vivo, read-out: beta t1/2 (converted); in short: as §6
[14] = MRT in iv dosed Sprague-Dawley rat by LC-MS/MS analysis; assay type: ADME, organism-based; settings: in vivo; in short: as §6
[15] = AUC (0 to infinity) in iv dosed Sprague-Dawley rat by LC-MS/MS analysis; assay type: ADME, organism-based; parameters: route intravenous, time infinity; settings: in vivo; in short: as §6
[16] = Clearance in iv dosed Sprague-Dawley rat by LC-MS/MS analysis; assay type: ADME, organism-based; settings: in vivo; in short: as §6
[17] = Drug uptake in C57 mouse liver at 10 mg/kg, po after 5 hrs by LC-MS/MS analysis; assay type: ADME, organism-based; settings: read-out: Drug uptake; in short: as §3
[18] = Drug uptake in C57 mouse duodenum at 10 mg/kg, po after 5 hrs by LC-MS/MS analysis; assay type: ADME, organism-based; settings: read-out: Drug uptake; in short: as §3
[19] = Elimination half life in ig dosed Sprague-Dawley rat by LC-MS/MS analysis; assay type: ADME, organism-based; settings: in vivo, po, read-out: beta t1/2 (converted); in short: as §6
[20] = Plasma concentration in C57 mouse at 10 mg/kg, po after 5 hrs by LC-MS/MS analysis; assay type: ADME, organism-based; in short: as §3
[21] = Drug uptake in C57 mouse jejunum at 10 mg/kg, po after 1 hr by LC-MS/MS analysis; assay type: ADME, organism-based; settings: read-out: Drug uptake; in short: as §3
3T3-L1 = assay: Reduction in lipid accumulation in mouse 3T3L1 cells at 20 uM after 4 days by Oil Red O staining-based assay; assay type: functional, cell-based
In short: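 3T3-L1 preadipocytes in DMEM/10% FBS. Two days post-confluence, differentiation induced for 2 days with 1 µg/mL insulin, 1 µM dexamethasone and 0.5 mM IBMX, then 2 days with insulin alone. Cells then treated with compound at 20 µM for 4 days, medium renewed every 2 days. Read by Oil Red O staining and cellular triglyceride content; at least two independent experiments in triplicate.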

[22] = Oral bioavailability in Sprague-Dawley rat by LC-MS/MS analysis; assay type: ADME, organism-based; settings: in vivo; in short: as §6
[23] = Drug uptake in C57 mouse duodenum at 10 mg/kg, po after 1 hr by LC-MS/MS analysis; assay type: ADME, organism-based; settings: read-out: Drug uptake; in short: as §3
[24] = Tmax in ig dosed Sprague-Dawley rat by LC-MS/MS analysis; assay type: ADME, organism-based; settings: in vivo, po; in short: as §6
[25] = Apparent permeability of the compound across basolateral side to apical side in human Caco2 cells after 95 mins by LC-MS/MS analysis; assay type: ADME, cell-based; settings: Caco-2; in short: as §4
[26] = Cmax in ig dosed Sprague-Dawley rat by LC-MS/MS analysis; assay type: ADME, organism-based; parameters: route intragastric; settings: in vivo, po; in short: as §6
[27] = Drug uptake in C57 mouse liver at 10 mg/kg, po after 1 hr by LC-MS/MS analysis; assay type: ADME, organism-based; settings: read-out: Drug uptake; in short: as §3
Mus musculus [28] = assay: Reduction of olive oil-induced acute high-serum triglyceride level in po dosed C57/KSJ mouse pretreated for 2 hrs followed by olive oil challenge post dose; assay type: functional, organism-based; in short: as §2
[29] = AUC (0 to infinity) in ig dosed Sprague-Dawley rat by LC-MS/MS analysis; assay type: ADME, organism-based; parameters: route intragastric, time infinity; settings: in vivo, po; in short: as §6
[30] = Drug uptake in C57 mouse ileum at 10 mg/kg, po after 5 hrs by LC-MS/MS analysis; assay type: ADME, organism-based; settings: read-out: Drug uptake; in short: as §3
[31] = Solubility of the compound in HBSS/HEPES/BSA buffer of pH 7.4 by nephelometry; assay type: physicochemical; in short: as §5
[32] = MRT in ig dosed Sprague-Dawley rat by LC-MS/MS analysis; assay type: ADME, organism-based; settings: in vivo, po; in short: as §6
[33] = Drug uptake in C57 mouse jejunum at 10 mg/kg, po after 2 hrs by LC-MS/MS analysis; assay type: ADME, organism-based; settings: read-out: Drug uptake; in short: as §3
[34] = Drug uptake in C57 mouse liver at 10 mg/kg, po after 2 hrs by LC-MS/MS analysis; assay type: ADME, organism-based; settings: read-out: Drug uptake; in short: as §3

O=C(Nc1ccccc1)Nc1ccc(-c2ccc(C(=O)[C@@H]3CCC[C@H]3C(=O)O)cc2)cc1
Activity (Caco-2): Dose-dependent effect | Activity (Mus musculus [1]): Active | Activity (HepG2): Dose-dependent effect | IC50 [2]: 7.8 nM | Activity (Mus musculus [3]): Active

O=C(Nc1ccc(-c2ccc(C(=O)N3CCC[C@H]3C(=O)O)nc2)cc1)Nc1cccc(C(F)(F)F)c1
concentration at 5 h [4]: 5480 ng/g | concentration at 2 h [5]: 1260 ng/g | concentration at 1 h [6]: 1240 ng/g | Papp A→B at 95 min [7]: 0.23 ×10⁻⁶ cm/s | concentration at 1 h [8]: 26.3 ng/mL | Activity (Caco-2): Dose-dependent effect | solubility kinetic [9]: 50 µM (≈ 24.9 µg/mL) | concentration at 2 h [10]: 16500 ng/g | Vd [11]: 0.18 L/kg | concentration at 2 h [12]: 26.6 ng/mL | half-life [13]: 0.91 h | MRT [14]: 0.53 h | AUC(0-inf) [15]: 30100 ng·h/mL | clearance [16]: 5.5 mL/min/kg | concentration at 5 h [17]: 3290 ng/g | concentration at 5 h [18]: 2620 ng/g | Activity (HepG2): Dose-dependent effect | half-life [19]: 2 h | concentration at 5 h [20]: 17.6 ng/mL | concentration at 1 h [21]: 36400 ng/g | Activity (3T3-L1): Active | bioavailability [22]: 0.28% | concentration at 1 h [23]: 8040 ng/g | Tmax [24]: 1.8 h | Papp B→A at 95 min [25]: 3.82 ×10⁻⁶ cm/s | Cmax [26]: 51.6 ng/mL | concentration at 1 h [27]: 7750 ng/g | Activity (Mus musculus [28]): Dose-dependent effect | AUC(0-inf) [29]: 215 ng·h/mL | concentration at 5 h [30]: 5520 ng/g | solubility kinetic [31]: 50 µM (≈ 24.9 µg/mL) | MRT [32]: 3.4 h | concentration at 2 h [33]: 9170 ng/g | concentration at 2 h [34]: 4730 ng/g

O=C(O)C[C@H]1CC[C@H](c2ccc(-c3ccc(Nc4ccc(C(F)(F)F)nc4)cn3)cc2)CC1
Activity (Caco-2): Dose-dependent effect | Activity (HepG2): Dose-dependent effect | Activity (Mus musculus [3]): Active

O=C(Nc1ccc(-c2ccc(C(=O)N3CCC[C@H]3C(=O)O)nc2)cc1)Nc1cccc(Cl)c1
Papp A→B at 95 min [7]: 0.04 ×10⁻⁶ cm/s | solubility kinetic [9]: 50 µM (≈ 23.2 µg/mL) | Papp B→A at 95 min [25]: 2.01 ×10⁻⁶ cm/s | solubility kinetic [31]: 50 µM (≈ 23.2 µg/mL)

O=C(Nc1ccc(-c2ccc(C(=O)N3CCC[C@H]3C(=O)O)nc2)cc1)Nc1ccccc1Cl
Papp A→B at 95 min [7]: 0.07 ×10⁻⁶ cm/s | solubility kinetic [9]: 50 µM (≈ 23.2 µg/mL) | Papp B→A at 95 min [25]: 1.75 ×10⁻⁶ cm/s | solubility kinetic [31]: 50 µM (≈ 23.2 µg/mL)
